Measured values from ChEMBL document CHEMBL2396576, “Identification of 1,6-dihydropyrazolo[4,3-c]carbazoles and 3,6-dihydropyrazolo[3,4-c]carbazoles as new Pim kinase inhibitors” (Bioorg Med Chem, 2013).
pIC50: −log10 of the molar value. Blank lines part the entries; values can stand above or below the molecule they belong to.

Key:
[1] = molecular target: T1, Serine/threonine-protein kinase pim-3 (Homo sapiens, UniProt Q86V86); assay: Inhibition of human PIM3 assessed as residual activity using RSRHSSYPAGT as substrate at 10 uM after 30 mins
[2] = molecular target: T2, Serine/threonine-protein kinase pim-1 (Homo sapiens, UniProt P11309); assay: Inhibition of human PIM1 assessed as residual activity using RSRHSSYPAGT as substrate at 10 uM after 30 mins
Target sequence in this assay (P11309 whole entry, looked up): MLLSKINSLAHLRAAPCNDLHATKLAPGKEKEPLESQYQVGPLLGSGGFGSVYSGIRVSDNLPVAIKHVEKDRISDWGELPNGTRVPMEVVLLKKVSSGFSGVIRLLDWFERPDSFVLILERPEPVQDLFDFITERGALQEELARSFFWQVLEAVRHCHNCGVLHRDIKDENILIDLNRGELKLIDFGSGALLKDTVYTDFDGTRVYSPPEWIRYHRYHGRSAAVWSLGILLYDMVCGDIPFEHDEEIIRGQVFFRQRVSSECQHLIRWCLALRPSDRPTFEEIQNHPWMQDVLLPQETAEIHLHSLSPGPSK

[3] = molecular target: T1, Serine/threonine-protein kinase pim-3; assay: Inhibition of human PIM3 assessed as residual activity using RSRHSSYPAGT as substrate at 1 uM after 30 mins
LNCaP = assay: Antiproliferative activity against human LNCAP cells assessed as cell growth inhibition at 10 uM after 72 hrs by MTS assay; format: functional; conditions: read-out: GI
Procedure, shortened: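 LNCaP cells grown in RPMI 1640 with 10% FCS at 37 °C, 5% CO2, seeded at 5000 per well. After 24 h, compound in DMSO (1% final) added at 10 µM for 72 h; DMSO controls. Viable cells by MTS absorbance at 490 nm; percent proliferation inhibition.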

PC-3 [4] = assay: Antiproliferative activity against human PC3 cells assessed as cell growth inhibition at 10 uM after 72 hrs by MTS assay; format: functional; conditions: PC-3, 72 h, read-out: GI
Procedure, shortened: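 PC3 cells kept in RPMI 1640 plus 10% FCS (37 °C, 5% CO2) and plated at 2500 per well. Compound added 24 h later at 10 µM in DMSO (1% final), 72 h exposure, vehicle controls. MTS read at 490 nm; percent inhibition of proliferation.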

[5] = molecular target: Serine/threonine-protein kinase pim-2 (Homo sapiens) (UniProt Q9P1W9); assay: Inhibition of human PIM2 assessed as residual activity using RSRHSSYPAGT as substrate at 1 uM after 30 mins
Sequence of Serine/threonine-protein kinase pim-2 (Homo sapiens) (Q9P1W9 whole entry, looked up): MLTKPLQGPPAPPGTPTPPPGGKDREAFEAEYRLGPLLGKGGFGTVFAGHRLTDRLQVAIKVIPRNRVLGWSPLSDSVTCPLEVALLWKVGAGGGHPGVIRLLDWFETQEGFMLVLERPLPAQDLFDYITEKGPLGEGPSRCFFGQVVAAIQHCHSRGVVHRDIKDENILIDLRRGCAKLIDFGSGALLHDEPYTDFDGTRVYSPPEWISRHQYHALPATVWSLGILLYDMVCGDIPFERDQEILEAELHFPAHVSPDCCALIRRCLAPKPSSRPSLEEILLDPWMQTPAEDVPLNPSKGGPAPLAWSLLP

[6] = molecular target: Serine/threonine-protein kinase pim-2 (Homo sapiens) (UniProt Q9P1W9); assay: Inhibition of human PIM2 assessed as residual activity using RSRHSSYPAGT as substrate at 10 uM after 30 mins
[7] = molecular target: T2, Serine/threonine-protein kinase pim-1; assay: Inhibition of human PIM1 assessed as residual activity using RSRHSSYPAGT as substrate at 1 uM after 30 mins
Target sequence in this assay (P11309 whole entry, looked up): as the sequence (P11309 whole entry, looked up) above

[8] = molecular target: T2, Serine/threonine-protein kinase pim-1; assay: Inhibition of human PIM1 using RSRHSSYPAGT as substrate after 30 mins
Target sequence in this assay (P11309 whole entry): as the sequence (P11309 whole entry, looked up) above

[9] = molecular target: T1, Serine/threonine-protein kinase pim-3; assay: Inhibition of human PIM3 using RSRHSSYPAGT as substrate after 30 mins
PC-3 [10] = assay: Antiproliferative activity against human PC3 cells assessed as cell growth inhibition after 72 hrs by MTS assay; format: functional, cell-based; conditions: PC-3, 72 h

SMILES: Nc1cc2[nH]ncc2c2c1[nH]c1ccccc12
Activity [1]: 20% | Activity [2]: 16% | Activity [3]: 66% | inhibition of growth at 10 µM (LNCaP): 56% | inhibition of growth at 10 µM (PC-3 [4]): 56% | Activity [5]: 96% | Activity [6]: 71% | Activity [7]: 61%

SMILES: COc1ccc2[nH]c3c([N+](=O)[O-])cc4c[nH]nc4c3c2c1
pIC50 [8]: 6.66 | pIC50 [9]: 6.96

SMILES: O=[N+]([O-])c1cc2n[nH]cc2c2c1[nH]c1ccccc12
pIC50 [8]: 7.40 | pIC50 [9]: 7.00

SMILES: Nc1cc2[nH]ncc2c2c1[nH]c1ccc(Cl)cc12
pIC50 [8]: 5.96 | Activity [1]: 7% | Activity [2]: 8% | Activity [3]: 28% | pIC50 [9]: 6.96 | inhibition of growth at 10 µM (LNCaP): 27% | inhibition of growth at 10 µM (PC-3 [4]): 45% | Activity [5]: 107% | Activity [6]: 34% | Activity [7]: 45%

SMILES: O=[N+]([O-])c1cc2[nH]ncc2c2c1[nH]c1ccc(Cl)cc12
pIC50 [8]: 6.70 | Activity [1]: 19% | Activity [2]: 39% | Activity [3]: 26% | pIC50 [9]: 6.64 | inhibition of growth at 10 µM (LNCaP): 0% | inhibition of growth at 10 µM (PC-3 [4]): 50% | Activity [5]: 57% | Activity [6]: 54% | Activity [7]: 48%

SMILES: COc1ccc2[nH]c3c(N)cc4[nH]ncc4c3c2c1
Activity [1]: 16% | Activity [2]: 23% | Activity [3]: 51% | inhibition of growth at 10 µM (LNCaP): 39% | inhibition of growth at 10 µM (PC-3 [4]): 46% | Activity [5]: 123% | Activity [6]: 54% | Activity [7]: 70%

SMILES: COc1ccc2[nH]c3c([N+](=O)[O-])cc4n[nH]cc4c3c2c1
pIC50 [8]: 6.82 | pIC50 [9]: 6.96

SMILES: COc1ccc2[nH]c3c([N+](=O)[O-])cc4cn[nH]c4c3c2c1
Activity [1]: 23% | Activity [2]: 39% | Activity [3]: 28% | inhibition of growth at 10 µM (LNCaP): 19% | inhibition of growth at 10 µM (PC-3 [4]): 29% | Activity [5]: 77% | Activity [6]: 72% | Activity [7]: 41%

SMILES: O=[N+]([O-])c1cc2c[nH]nc2c2c1[nH]c1ccccc12
pIC50 [8]: 6.40 | pIC50 [9]: 6.68

SMILES: O=[N+]([O-])c1cc2cn[nH]c2c2c1[nH]c1ccccc12
Activity [1]: 16% | Activity [2]: 26% | Activity [3]: 22% | inhibition of growth at 10 µM (LNCaP): 45% | inhibition of growth at 10 µM (PC-3 [4]): 59% | Activity [5]: 76% | Activity [6]: 46% | Activity [7]: 44%

SMILES: Nc1cc2cn[nH]c2c2c1[nH]c1ccc(Cl)cc12
Activity [1]: 14% | Activity [2]: 29% | Activity [3]: 55% | inhibition of growth at 10 µM (LNCaP): 35% | inhibition of growth at 10 µM (PC-3 [4]): 43% | Activity [5]: 115% | Activity [6]: 79% | Activity [7]: 85%

The next lines start with results.

Activity [1]: 11% | Activity [2]: 13% | Activity [3]: 21% | pIC50 (PC-3 [10]): 5.64 | Activity [5]: 54% | Activity [6]: 35% | Activity [7]: 29%
SMILES: COc1ccc2[nH]c3c([N+](=O)[O-])cc4[nH]ncc4c3c2c1
inhibition of growth at 10 µM (LNCaP): 27% | inhibition of growth at 10 µM (PC-3 [4]): 74%

Activity [1]: 17% | Activity [2]: 15% | Activity [3]: 28% | pIC50 (PC-3 [10]): 5.52 | Activity [5]: 49% | Activity [6]: 38% | Activity [7]: 14%
SMILES: O=[N+]([O-])c1cc2[nH]ncc2c2c1[nH]c1ccccc12
inhibition of growth at 10 µM (LNCaP): 38% | inhibition of growth at 10 µM (PC-3 [4]): 85%

Activity [1]: 14% | Activity [2]: 43% | Activity [3]: 46% | pIC50 [9]: 6.15 | Activity [5]: 120% | Activity [6]: 70% | Activity [7]: 93%
SMILES: COc1ccc2[nH]c3c(N)cc4cn[nH]c4c3c2c1
inhibition of growth at 10 µM (LNCaP): 8% | inhibition of growth at 10 µM (PC-3 [4]): 28%

Activity [1]: 20% | Activity [2]: 54% | Activity [3]: 63% | Activity [5]: 116% | Activity [6]: 78% | Activity [7]: 98%
SMILES: Nc1cc2cn[nH]c2c2c1[nH]c1ccccc12
inhibition of growth at 10 µM (LNCaP): 28% | inhibition of growth at 10 µM (PC-3 [4]): 31%

Activity [1]: 38% | Activity [2]: 60% | Activity [3]: 50% | pIC50 [9]: 7.05 | Activity [5]: 90% | Activity [6]: 93% | Activity [7]: 69%
SMILES: O=[N+]([O-])c1cc2cn[nH]c2c2c1[nH]c1ccc(Cl)cc12
inhibition of growth at 10 µM (LNCaP): 28% | inhibition of growth at 10 µM (PC-3 [4]): 51%

pIC50 [9]: 6.22
SMILES: COc1ccc2[nH]c3c(N)cc4n[nH]cc4c3c2c1
